ChEMBL document CHEMBL3244108, “Potential antitumor agents. Some sulfur-substituted derivatives of alpha- and beta-2'-deoxythioguanosine” (J Med Chem, 1977)

Assays:
L1210 [1] = experiment: Antitumor activity in mouse L1210 cells allografted in mouse assessed as increase in survival time at optimal dose administered qd on days 1 to 5 of challenge relative to control; assay type: functional
Procedure, shortened: (§1)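 Mouse leukemia survival test run under standard National Cancer Institute protocols. T/C = (treated-animal average survival time / control-animal average survival time) × 100%. Optimum dose is expressed as mg/kg/dose. T/C data were duplicated in separate experiments except where a footnote states that confirmation was not run.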

P388 = experiment: Antitumor activity in mouse P388 cells allografted in mouse assessed as increase in survival time at optimal dose administered qd on days 1 to 9 of challenge relative to control; assay type: functional; procedure, shortened: as §1
L1210 [2] = experiment: Inhibition of DNA synthesis in mouse L1210 cells assessed as inhibition of tritiated thymidine incorporation into nucleic acids; assay type: functional; conditions: read-out: ED50 (the source's name)
Procedure, shortened: (§2)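 Cultured L1210 cells were labeled with tritiated thymidine (DNA) or tritiated uridine (RNA), and label incorporation into the isolated nucleic acids was measured. The ED50 is the drug concentration that inhibits this incorporation by 50%. Other details are referenced to earlier work.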

L1210 [3] = experiment: Inhibition of RNA synthesis in mouse L1210 cells assessed as inhibition of tritiated uridine incorporation into nucleic acids; assay type: functional; conditions: read-out: ED50 (the source's name); procedure, shortened: as §2
Mus musculus = species on record: Mus musculus; experiment: Acute toxicity in mouse; assay type: organism-based; conditions: in vivo
L1210 [4] = experiment: Antitumor activity in mouse L1210 cells allografted in mouse assessed as increase in survival time at optimal dose administered qd on days 1 to 16 of challenge relative to control; assay type: functional; procedure, shortened: as §1
L1210 [5] = experiment: Antitumor activity in mouse L1210 cells allografted in mouse assessed as increase in survival time at optimal dose administered as single dose relative to control; assay type: functional; procedure, shortened: as §1
L1210 [6] = experiment: Antitumor activity in mouse L1210 cells allografted in mouse assessed as increase in survival time at 400 mg/kg administered as single dose relative to control; assay type: functional; procedure, shortened: as §1
L1210 [7] = experiment: Antitumor activity in mouse L1210 cells allografted in mouse assessed as increase in survival time at optimal dose administered qd on days 1 to 9 of challenge relative to control; assay type: functional; procedure, shortened: as §1

| Structure (SMILES) | T/C (L1210 [1]) | T/C (P388) | EC50 (L1210 [2]) | EC50 (L1210 [3]) | Activity (Mus musculus) | T/C (L1210 [4]) | T/C (L1210 [5]) | T/C (L1210 [6]) | T/C (L1210 [7]) |
| --- | --- | --- | --- | --- | --- | --- | --- | --- | --- |
| Cn1cnc([N+](=O)[O-])c1Sc1nc(N)nc2c1ncn2[C@H]1C[C@H](O)[C@@H](CO)O1 | 173% | 161% | 25 µM | 11 µM | Non-toxic | – | – | – | – |
| CSc1nc(N)nc2c1ncn2[C@H]1C[C@H](O)[C@@H](CO)O1 | 128% | – | 27 µM | 24 µM | Non-toxic | – | – | – | – |
| Nc1nc2c(ncn2[C@@H]2C[C@H](O)[C@@H](CO)O2)c(=S)[nH]1 | 161% | 168% | > 100 µM | > 100 µM | – | 174% | – | – | – |
| Nc1nc(SCc2ccccc2)c2ncn([C@H]3C[C@H](O)[C@@H](CO)O3)c2n1 | – | – | – | – | Non-toxic | – | 172% | 157% | – |
| Nc1nc(SCc2ccccc2)c2ncn([C@@H]3C[C@H](O)[C@@H](CO)O3)c2n1 | 144% | – | – | – | Non-toxic | – | – | – | – |
| CSc1nc(N)nc2c1ncn2[C@@H]1C[C@H](O)[C@@H](CO)O1 | <125% | <125% | > 100 µM | > 100 µM | Non-toxic | – | – | – | – |
| C=CCSc1nc(N)nc2c1ncn2[C@H]1C[C@H](O)[C@@H](CO)O1 | 179% | 181% | 5.5 µM | 3 µM | Non-toxic | – | – | – | – |
| C=CCSc1nc(N)nc2c1ncn2[C@@H]1C[C@H](O)[C@@H](CO)O1 | <125% | <125% | > 100 µM | > 100 µM | Non-toxic | – | – | – | – |
| Cc1cccc(CSc2nc(N)nc3c2ncn3[C@H]2C[C@H](O)[C@@H](CO)O2)n1 | 153% | <125% | 64 µM | 31 µM | Non-toxic | – | – | – | – |
| Cc1cccc(CSc2nc(N)nc3c2ncn3[C@@H]2C[C@H](O)[C@@H](CO)O2)n1 | <125% | <125% | 79 µM | 72 µM | Non-toxic | – | – | – | – |
| Cn1cnc([N+](=O)[O-])c1Sc1nc(N)nc2c1ncn2[C@@H]1C[C@H](O)[C@@H](CO)O1 | 137% | <125% | > 100 µM | > 100 µM | Non-toxic | – | – | – | – |
| CC(=O)OC[C@H]1O[C@@H](n2cnc3c(=S)[nH]c(N)nc32)C[C@@H]1OC(C)=O | 156% | 174% | – | – | – | – | – | – | – |
| CC(=O)OC[C@H]1O[C@H](n2cnc3c(=S)[nH]c(N)nc32)C[C@@H]1OC(C)=O | <125% | – | – | – | – | – | – | – | – |
| CSc1nc(NC(C)=O)nc2c1ncn2[C@H]1C[C@H](O)[C@@H](CO)O1 | <125% | – | – | – | Non-toxic | – | – | – | – |
| Nc1nc2c(ncn2[C@H]2C[C@H](O)[C@@H](CO)O2)c(=S)[nH]1 [ATEGANOSINE] | 219% | 138% | > 100 µM | 50 µM | – | – | – | – | 208% |
